Twelve compounds from ChEMBL document CHEMBL4004805, “Tacrine-resveratrol fused hybrids as multi-target-directed ligands against Alzheimer's disease” (Eur J Med Chem, 2017) can be followed below.

Calls of active or inactive are those of the source. The calls are words filed in the database; no cut-off is given here.

Broadly, the inhibition is the share of the control response that was lost under treatment. For orientation: IC50 means the concentration that gives 50% inhibition. High values mean a need for much substance, low ones inhibition by little substance. By EC50 is commonly meant the midpoint of the concentration-response curve. In general, Kd refers to the concentration at which binding is half-saturated.

In data set [1] the target is Amyloid-beta precursor protein (Homo sapiens) (UniProt P05067). Briefly: Inhibition of amyloid beta 42 (unknown origin) self aggregation at 50 uM by ThT-based fluorometric method relative to control. In outline: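 Pretreated Aβ42 (50 µM final) was incubated at 30 °C in 10 mM phosphate buffer pH 8.0 with 10 mM NaCl, with or without inhibitor (50 µM). Samples were then diluted in 50 mM glycine-NaOH pH 8.5 containing 1.5 µM ThT. Fluorescence (ex 446/em 490 nm) was scanned for 300 s, plateau values averaged minus ThT background, giving % inhibition.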

The target in data set [2] is T1, Acetylcholinesterase (Homo sapiens, UniProt P22303). Kind of data set: Inhibition of acetylcholinesterase isolated from human red blood cells using acetylthiocholine as substrate preincubated for 5 mins followed by substrate addition measured every 2 mins by Ellman's method. Summed up:
(§1)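 Buffer was 0.1 M potassium phosphate, pH 7.4, with DTNB and enzyme (10 µL of 2.0 units/mL stock) in a 100 µL mix. Substrate was iodide salt (20 µL of 0.01 M). Inhibitor range 10-3–10-9 M. Absorbance rise read at 412 nm, 37 °C. Each concentration run in triplicate. IC50 is the concentration giving 50% loss of activity. Screening done at 10 µM before IC50 work.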

Data set [3] concerns the target Cholinesterase (Homo sapiens) (UniProt P06276). Kind of data set: Inhibition of butyrylcholinesterase isolated from human plasma at 10 uM using butyrylthiocholine as substrate preincubated for 5 mins followed by substrate addition measured every 2 mins by Ellman's method. In outline:
as §1

The nature of data set [4]: Antioxidant activity of the compound assessed as DPPH radical scavenging activity after 30 mins. In kind it is functional. Summed up:
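DPPH (0.2 mM solution) was mixed 1:1 in methanol with compound (10-3–10-6 M). After 30 min at laboratory temperature, absorbance was read at 517 nm. Triplicates per concentration; EC50 is the concentration giving a 50% decrease in DPPH activity.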
For orientation: The DPPH test is a chemical assay of radical scavenging.

Data set [5] is described as follows: Neurotoxicity against Wistar rat primary cerebellar granule neurons assessed as decrease in cell survival at 25 to 50 uM after 24 hrs by MTT assay. Type of data set: toxicity, cell-based. As to conditions: primary cerebellar granule neuron. (In general: Tetrazolium assays rely on reduction of a dye to a coloured formazan, in cell work by metabolically active cells.)

The next data set relates to HepG2. Briefly: Hepatotoxicity against human HepG2 cells assessed as decrease in cell viability at 5 to 50 uM after 24 hrs by MTT assay. As to conditions: hepg2, 24 h. Type of data set: toxicity, cell-based. In outline: (§2)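 HepG2 cells in high-glucose DMEM with 10% FBS were seeded at 8 x 10^3 cells/well, then exposed to 0–50 µM compound for 24 h in serum-free medium. MTT (0.1 mg/mL) was added for 20 min at 37 °C in the dark, formazan dissolved in Tris-HCl/5% Triton X-100, absorbance read at 570 nm. Viability as % of control; mean ± SE, four experiments at least in quadruplicate.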

Data set [6] concerns the target T1, Acetylcholinesterase. Kind of data set: Inhibition of acetylcholinesterase isolated from human red blood cells at 10 uM using acetylthiocholine as substrate preincubated for 5 mins followed by substrate addition measured every 2 mins by Ellman's method. Summed up: as §1
On the technique in general: DTNB colorimetry detects thiols as they appear.

The nature of data set [7]: Neurotoxicity against Wistar rat primary cerebellar granule neurons assessed as decrease in cell survival at 5 uM after 24 hrs by MTT assay. In kind it is toxicity, cell-based. The conditions noted are these: primary cerebellar granule neuron. Summed up:
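Cerebellar granule neurons came from 7-day-old Wistar rat pups, plated on poly-L-lysine in BME with 10% FBS and 25 mM KCl. Cytosine arabinoside (10 µmol/L) was added at 16 h. At 7 DIV, cells were moved to serum-free medium and exposed to 0–50 µM compound for 24 h. Survival was read by MTT at 570 nm as % of control; mean ± SE, four experiments at least in quadruplicate.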

A short description of data set [8]: Hepatotoxicity against human HepG2 cells assessed as cell viability at 5 to 50 uM after 24 hrs by MTT assay relative to control. In kind it is toxicity, cell-based. The conditions noted are these: read-out: Activity. Summed up:
as §2

The nature of data set [9]: Neurotoxicity against Wistar rat primary cerebellar granule neurons assessed as decrease in cell survival at 5 to 50 uM after 24 hrs by MTT assay. The conditions noted are these: primary cerebellar granule neuron. Type of data set: toxicity, cell-based.
The test system of data set [10] is Astrocyte. Kind of data set: Antineuroinflammatory activity against LPS-induced Wistar rat primary astrocytes assessed as decrease in nitrite production after 24 hrs by Griess method. In kind it is functional, cell-based. In outline: (§3)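 Microglia (shaken off) and astrocytes (trypsinized remainder) came from newborn Wistar rat cortical mixed glia grown 10–13 days. Cells were co-treated 24 h with LPS and compound (10–50 µM). Nitrite in the medium was measured by Griess reaction (sulfanilamide 5 mM, NEDA 40 mM) against a NaNO2 standard curve. Mean ± SE of 3 experiments, each at least in quadruplicate.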

The test system of data set [11] is Microglia. Briefly: Antineuroinflammatory activity against LPS-induced Wistar rat primary microglia cells assessed as decrease in nitrite production after 24 hrs by Griess method. Type of data set: functional, cell-based. In outline: as §3
Data set [12] relates to Astrocyte. Kind of data set: Immunomodulatory activity in LPS-induced Wistar rat primary astrocytes assessed as decrease in iNOS expression at 10 to 50 uM after 24 hrs by Western blot method. In kind it is functional, cell-based. Summed up: (§4)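 Rat primary microglia or astrocytes were exposed 24 h to LPS with compound (0–50 µM), then lysed; protein was measured by Lowry. Immunoblots used anti-iNOS, anti-TREM2 or anti-MRC1 with GAPDH as loading control, read by ECL and densitometry. Values are % of LPS alone; mean ± SE of 3 experiments.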

The subject of data set [13] is Microglia. Kind of data set: Immunomodulatory activity in LPS-induced Wistar rat primary microglia cells assessed as decrease in iNOS expression at 10 to 50 uM after 24 hrs by Western blot method. Type of data set: functional, cell-based. Summed up:
as §4

Data set [14] has as its system Primary glial cell. Briefly: Immunomodulatory activity in LPS-induced Wistar rat primary glial cells assessed as decrease in MRC1 expression at 10 to 50 uM after 24 hrs by Western blot method. In kind it is functional, cell-based. Summed up:
as §4

Data set [15] deals with Primary glial cell. Briefly: Immunomodulatory activity in LPS-induced Wistar rat primary glial cells assessed as decrease in TREME2 expression after 24 hrs by Western blot method. Type of data set: functional, cell-based. Summed up:
as §4

In data set [16] the test system is Primary glial cell. Briefly: Immunomodulatory activity in LPS-induced Wistar rat primary glial cells assessed as decrease in TREME2 mRNA expression after 24 hrs. In kind it is functional, cell-based.
The subject of data set [17] is Primary glial cell. Briefly: Immunomodulatory activity in LPS-induced Wistar rat primary glial cells assessed as decrease in iNOS mRNA expression after 24 hrs. Type of data set: functional, cell-based.
Data set [18] addresses Cholinesterase (Homo sapiens) (UniProt P06276). Kind of data set: Inhibition of butyrylcholinesterase isolated from human plasma up to 100 uM using butyrylthiocholine as substrate preincubated for 5 mins followed by substrate addition measured every 2 mins by Ellman's method. In outline: as §1
Data set [19] has as its target Acetylcholinesterase (Electrophorus electricus, UniProt O42275). Briefly: Displacement of propidium iodide from electric eel AChE by spectrofluorometric method. In outline: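 Back-titration of a preformed EeAChE (2 µM)–propidium iodide (8 µM) complex in 1.0 mM Tris-HCl pH 8.0, with inhibitor added stepwise (final 8–56 µM; methanol stock). Fluorescence read at 635 nm, excitation 535 nm. Blanks were run for propidium alone, inhibitor plus propidium, and enzyme alone. KD derived by the Taylor–Lappi treatment, taking propidium KD = 0.7 µM.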

T1 sequence (P22303 whole entry): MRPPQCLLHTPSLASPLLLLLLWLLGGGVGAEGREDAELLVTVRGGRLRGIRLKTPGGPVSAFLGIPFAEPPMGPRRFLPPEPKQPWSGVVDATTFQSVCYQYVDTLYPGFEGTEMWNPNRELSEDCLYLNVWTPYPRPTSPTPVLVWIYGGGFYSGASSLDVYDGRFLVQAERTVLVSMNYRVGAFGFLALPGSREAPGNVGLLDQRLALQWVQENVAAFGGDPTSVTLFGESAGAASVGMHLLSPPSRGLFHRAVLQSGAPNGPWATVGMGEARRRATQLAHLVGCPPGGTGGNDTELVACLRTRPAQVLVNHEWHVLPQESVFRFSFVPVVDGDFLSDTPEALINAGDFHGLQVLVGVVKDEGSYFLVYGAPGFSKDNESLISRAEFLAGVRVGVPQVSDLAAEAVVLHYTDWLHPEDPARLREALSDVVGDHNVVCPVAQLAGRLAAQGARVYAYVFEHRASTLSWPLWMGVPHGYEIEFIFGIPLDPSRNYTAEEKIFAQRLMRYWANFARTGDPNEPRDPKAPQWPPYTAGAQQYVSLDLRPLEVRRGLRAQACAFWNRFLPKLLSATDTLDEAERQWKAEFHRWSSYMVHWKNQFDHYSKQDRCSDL
Cholinesterase (Homo sapiens), sequence (P06276 whole entry): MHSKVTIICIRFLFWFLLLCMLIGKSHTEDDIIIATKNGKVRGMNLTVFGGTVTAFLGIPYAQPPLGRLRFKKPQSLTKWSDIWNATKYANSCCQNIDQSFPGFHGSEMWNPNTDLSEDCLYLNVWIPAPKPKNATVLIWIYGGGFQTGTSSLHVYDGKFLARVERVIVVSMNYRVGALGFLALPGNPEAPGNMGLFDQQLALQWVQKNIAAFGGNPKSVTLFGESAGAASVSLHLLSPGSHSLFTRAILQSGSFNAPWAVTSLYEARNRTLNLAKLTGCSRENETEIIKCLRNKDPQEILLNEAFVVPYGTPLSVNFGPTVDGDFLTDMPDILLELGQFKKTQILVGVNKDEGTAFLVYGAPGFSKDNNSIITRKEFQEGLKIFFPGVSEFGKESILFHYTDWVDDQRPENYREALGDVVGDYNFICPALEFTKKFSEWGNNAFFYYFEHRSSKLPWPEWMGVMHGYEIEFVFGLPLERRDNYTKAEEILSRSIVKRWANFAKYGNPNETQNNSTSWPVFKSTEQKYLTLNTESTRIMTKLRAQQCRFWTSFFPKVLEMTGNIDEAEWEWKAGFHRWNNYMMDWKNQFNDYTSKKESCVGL
Amyloid-beta precursor protein (Homo sapiens), sequence (P05067 whole entry): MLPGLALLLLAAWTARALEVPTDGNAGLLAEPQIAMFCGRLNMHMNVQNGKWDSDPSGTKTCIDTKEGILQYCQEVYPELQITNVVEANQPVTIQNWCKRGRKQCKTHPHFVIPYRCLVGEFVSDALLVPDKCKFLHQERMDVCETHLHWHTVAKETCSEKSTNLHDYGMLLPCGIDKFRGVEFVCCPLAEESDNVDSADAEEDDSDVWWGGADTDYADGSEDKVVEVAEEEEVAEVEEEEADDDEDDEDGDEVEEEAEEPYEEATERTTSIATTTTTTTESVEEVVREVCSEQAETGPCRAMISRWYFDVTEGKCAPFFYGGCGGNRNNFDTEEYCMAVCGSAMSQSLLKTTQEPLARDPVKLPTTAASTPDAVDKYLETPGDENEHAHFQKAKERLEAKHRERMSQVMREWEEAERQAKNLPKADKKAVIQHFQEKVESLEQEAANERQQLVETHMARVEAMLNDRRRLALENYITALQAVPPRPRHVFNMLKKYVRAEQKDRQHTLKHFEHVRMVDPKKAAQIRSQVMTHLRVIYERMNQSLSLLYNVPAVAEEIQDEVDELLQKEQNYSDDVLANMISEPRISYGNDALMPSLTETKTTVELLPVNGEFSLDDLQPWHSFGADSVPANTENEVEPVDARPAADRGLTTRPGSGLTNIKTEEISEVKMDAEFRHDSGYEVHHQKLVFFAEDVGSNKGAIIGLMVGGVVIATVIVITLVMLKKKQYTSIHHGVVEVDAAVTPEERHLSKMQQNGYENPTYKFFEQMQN
Acetylcholinesterase (Electrophorus electricus, UniProt O42275), sequence (O42275 whole entry): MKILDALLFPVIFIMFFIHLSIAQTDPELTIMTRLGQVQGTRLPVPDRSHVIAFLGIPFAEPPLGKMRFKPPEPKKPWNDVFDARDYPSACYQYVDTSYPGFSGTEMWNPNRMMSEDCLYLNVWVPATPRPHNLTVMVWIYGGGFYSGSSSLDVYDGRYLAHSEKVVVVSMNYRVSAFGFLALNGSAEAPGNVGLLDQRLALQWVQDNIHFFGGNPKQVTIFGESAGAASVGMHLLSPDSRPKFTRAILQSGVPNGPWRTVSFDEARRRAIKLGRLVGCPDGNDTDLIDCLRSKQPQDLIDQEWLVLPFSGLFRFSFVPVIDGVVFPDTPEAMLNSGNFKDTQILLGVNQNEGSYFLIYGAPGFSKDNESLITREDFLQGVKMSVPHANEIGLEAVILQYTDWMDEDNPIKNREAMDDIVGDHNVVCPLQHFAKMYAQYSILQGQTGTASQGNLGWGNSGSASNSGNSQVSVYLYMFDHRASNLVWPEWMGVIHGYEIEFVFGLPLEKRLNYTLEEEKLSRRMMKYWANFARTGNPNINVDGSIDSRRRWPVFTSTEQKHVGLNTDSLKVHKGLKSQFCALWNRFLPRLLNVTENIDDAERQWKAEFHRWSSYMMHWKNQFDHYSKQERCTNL

For `COc1ccc2nc3c(c(N)c2c1)CCCC3`, the inhibition in data set [1] is < 5%.

As for `Oc1cc(O)cc(CCc2ccc(Nc3c4c(nc5cc(Cl)ccc35)CCCC4)cc2)c1`, on Acetylcholinesterase [2], 1.3 µM corresponded to half-maximal inhibition (IC50). In addition, the inhibition result in data set [3] was “inactive”. The inhibition in data set [1] came out at 37.3%. Besides, the EC50 in data set [4] was > 5000 µM. Besides, the Activity entry (in data set [5]; with HepG2) was “Toxic” in each case.

Regarding `COc1cc(/C=C/c2ccc(Nc3c4c(nc5cc(Cl)ccc35)CCCC4)cc2)cc(OC)c1`, the inhibition result (on Acetylcholinesterase [6]; in data set [3]) was “inactive” throughout. In addition, in [1], the inhibition was determined as 21.6%. Moreover, the Activity result in data set [7] is listed as “Toxic”. Also, in [8], the viability at 24 h, up to 50 µM came to 70%.

For `COc1cc(CCc2ccc(Nc3c4c(nc5ccc(OC)cc35)CCCC4)cc2)cc(OC)c1`, the inhibition result (on Acetylcholinesterase [6]; in [3]) was “inactive” each time. For the same compound, the Activity result (in data set [7]; with HepG2) was “Toxic” throughout.

For the compound `CC(=O)N[C@@H](CS)C(=O)O` [ACETYLCYSTEINE], in [4], the EC50 was found to be 28 µM.

`Cc1c(C)c2c(c(C)c1O)CCC(C)(C(=O)O)O2` (stereo unspecified) [TROLOX]: in data set [4], the concentration for a half-maximal effect (EC50) is 16.2 µM.

Consider `COc1cc(/C=C/c2ccc(Nc3c4c(nc5ccccc35)CCCC4)cc2)cc(OC)c1`, for which the inhibition entry (at Acetylcholinesterase [6]; in data set [3]) was “inactive” each time. Further, the Activity result (in data set [5]; in the data set with HepG2) was “Toxic” in each case.

The compound `Oc1cc(O)cc(/C=C/c2ccc(Nc3c4c(nc5cc(Cl)ccc35)CCCC4)cc2)c1` yielded an IC50 at Acetylcholinesterase [2] of 8.8 µM. The inhibition entry in data set [3] is “inactive”. Also, the inhibition in data set [1] is 31.2%. Also, in data set [4], the EC50 is > 5000 µM. The Activity result in data set [9] is “Non-Toxic”; in the data set with Astrocyte [10] it was “Dose-dependent effect”; with Microglia [11] it was “Dose-dependent effect”; in the data set with Primary glial cell [15] it was “Dose-dependent effect”; in the data set with HepG2 it was “Toxic”. The outcome in the data set with Astrocyte [12], in the data set with Microglia [13], with Primary glial cell [14], in the data set with Primary glial cell [16] and with Primary glial cell [17] was Active.

On Acetylcholinesterase [2], `COc1cc(CCc2ccc(Nc3c4c(nc5ccccc35)CCCC4)cc2)cc(OC)c1` gave an IC50 of 14.2 µM. Also, the inhibition entry in data set [3] is “inactive”. Besides, the Activity entry (in [7]; in the data set with HepG2) was “Toxic” throughout.

Consider `Oc1ccc(/C=C/c2cc(O)cc(O)c2)cc1` [RESVERATROL], for which the inhibition entry (on Acetylcholinesterase [6]; in data set [18]) was “inactive” in each case. In addition, the inhibition in data set [1] is 30%. Also, the EC50 in [4] is 25.6 µM. Also, the Activity entry with HepG2 was “Non-Toxic”.

In the case of `COc1cc(CCc2ccc(Nc3c4c(nc5cc(Cl)ccc35)CCCC4)cc2)cc(OC)c1`, the IC50 against Acetylcholinesterase [2] was determined as 0.8 µM. In addition, the inhibition entry in data set [3] was “inactive”. For the same compound, the affinity on Acetylcholinesterase [19], expressed as Kd, was 7.31 µM. In data set [1], the inhibition is 17.6%. Moreover, the concentration for a half-maximal effect (EC50) in [4] is 155 µM. Besides, the Activity result (in [7]; with HepG2) was “Toxic” throughout.

Take `COc1cc(/C=C/c2ccc(Nc3c4c(nc5ccc(OC)cc35)CCCC4)cc2)cc(OC)c1`: the inhibition entry (at Acetylcholinesterase [6]; in data set [3]) was “inactive” each time. Also, the Activity result (in data set [7]; in the data set with HepG2) was “Toxic” each time.
